This passage reports inhibition, IC50 and Activity results from ChEMBL document CHEMBL1799916, “Novel 3,5-bis(bromohydroxybenzylidene)piperidin-4-ones as coactivator-associated arginine methyltransferase 1 inhibitors: enzyme selectivity and cellular activity” (J Med Chem, 2011).

The source made the active and inactive calls. The rule behind the calls is not given here. Where only a bound is given, the exact number is not on record here.

For series [1], the target named is T1, Histone-arginine methyltransferase CARM1 (Homo sapiens) (UniProt Q86X55).
T1 sequence (whole entry): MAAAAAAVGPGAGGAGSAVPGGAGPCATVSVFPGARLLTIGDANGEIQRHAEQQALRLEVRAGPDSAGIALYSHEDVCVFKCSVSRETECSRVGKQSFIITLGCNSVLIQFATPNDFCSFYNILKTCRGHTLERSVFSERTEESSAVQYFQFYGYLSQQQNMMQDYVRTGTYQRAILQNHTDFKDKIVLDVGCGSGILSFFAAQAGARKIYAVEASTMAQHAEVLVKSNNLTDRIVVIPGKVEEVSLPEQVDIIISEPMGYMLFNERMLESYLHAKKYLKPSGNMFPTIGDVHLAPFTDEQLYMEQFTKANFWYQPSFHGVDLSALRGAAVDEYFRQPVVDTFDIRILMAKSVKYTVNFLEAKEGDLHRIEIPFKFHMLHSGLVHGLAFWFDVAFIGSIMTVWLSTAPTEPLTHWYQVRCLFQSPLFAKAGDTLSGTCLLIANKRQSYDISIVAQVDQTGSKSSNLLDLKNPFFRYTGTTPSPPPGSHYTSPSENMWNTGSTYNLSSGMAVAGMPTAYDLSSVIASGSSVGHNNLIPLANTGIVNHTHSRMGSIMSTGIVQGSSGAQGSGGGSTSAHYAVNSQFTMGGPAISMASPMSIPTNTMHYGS
Nature of the series: Inhibition of CARM1-mediated methylation of PABP1 at 100 uM after 90 mins by scintillation counting in presence of S-adenosyl-l-[methyl-3H]methionine. The method, boiled down: (§1)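 Compound at 100 μM with 0.1–0.2 μM recombinant enzyme and 0.5–1.5 μM substrate in PBS pH 7.4 containing [³H]AdoMet. Incubated 30 °C for 90 min, then SDS-PAGE, PVDF transfer and overnight film fluorography. Ponceau-stained substrate bands cut out and dpm counted by liquid scintillation.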

Series [2] concerns the target T2, Histone-lysine N-methyltransferase SETD7 (Homo sapiens) (UniProt Q8WTS6).
T2 sequence (whole entry): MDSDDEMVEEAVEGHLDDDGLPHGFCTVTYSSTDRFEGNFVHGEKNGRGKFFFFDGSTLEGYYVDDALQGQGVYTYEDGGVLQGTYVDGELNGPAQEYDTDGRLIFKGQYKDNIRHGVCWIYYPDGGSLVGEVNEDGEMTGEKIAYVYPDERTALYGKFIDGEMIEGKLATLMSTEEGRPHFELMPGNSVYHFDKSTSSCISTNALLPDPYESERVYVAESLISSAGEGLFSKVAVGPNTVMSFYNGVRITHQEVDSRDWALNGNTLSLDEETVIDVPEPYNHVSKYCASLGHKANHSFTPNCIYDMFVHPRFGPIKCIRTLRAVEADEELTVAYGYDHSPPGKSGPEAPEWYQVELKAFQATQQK
The experiment in a line: Inhibition of SET7-mediated methylation of histone H3 at 100 uM after 90 mins by scintillation counting in presence of S-adenosyl-l-[methyl-3H]methionine. Put shortly:
as §1

Series [3] addresses T3, Histone-lysine N-methyltransferase SETD7 (Homo sapiens, UniProt Q8WTS6).
T3 sequence (Q8WTS6 whole entry): T2 sequence (whole entry)
The experiment in a line: Inhibition of SET7-mediated methylation of histone H3 after 90 mins by scintillation counting in presence of S-adenosyl-l-[methyl-3H]methionine.

The target of series [4] is Protein arginine N-methyltransferase 5 (Homo sapiens) (UniProt O14744). The experiment in a line: Inhibition of PRMT5-mediated methylation of histone H4 at 100 uM after 90 mins by scintillation counting in presence of S-adenosyl-l-[methyl-3H]methionine. Put shortly:
as §1

Series [5] has as its target T1, Histone-arginine methyltransferase CARM1 (Homo sapiens). The experiment in a line: Inhibition of CARM1-mediated prostate specific antigen promoter activity in human LNCAP cells at 30 uM after 48 hrs by luciferase reporter gene assay. It is filed as cell-based. The method, boiled down: (§2)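 LNCaP grown in phenol-red-free RPMI1640 with 10% charcoal-stripped FCS, lipofected with 300 ng PSA(ARE)-LUC and 2 ng CMV-Renilla internal control. After 12 h, 20 nM DHT added to induce PSA-firefly, together with increasing compound concentrations. Cells harvested 42–44 h later; 5/6 used for dual luciferase read-out (firefly relative to Renilla). Mean ± SD from triplicate assays.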
A general note: Reporter assays use an easily measured gene product as a stand-in for the process of interest.

Series [6] deals with LNCaP. Nature of the series: Cytotoxicity against human LNCAP cells assessed as ATP level at 30 uM after 44 hrs by CellTiter-Glo luminescent assay. The format is cell-based. Put shortly:
(§3)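 LNCaP in phenol-red-free RPMI1640 with 10% charcoal-stripped FCS, seeded ~20 h before transfection with PSA(ARE)-LUC plus CMV-Renilla. 12 h after transfection, treated with 20 nM DHT and compound. Harvested after 42–44 h; 1/6 of the cells assayed for ATP by CellTiter-Glo luminescence.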
A general note: In ATP-based viability assays light output follows the ATP content of the culture.

Series [7] deals with T1, Histone-arginine methyltransferase CARM1 (Homo sapiens). The experiment in a line: Inhibition of CARM1-mediated prostate specific antigen promoter activity in human LNCAP cells after 48 hrs by luciferase reporter gene assay. It is filed as cell-based. The method, boiled down:
as §2

Series [8] relates to LNCaP. Nature of the series: Cytotoxicity against human LNCAP cells assessed as ATP level at 8 to 10 uM after 44 hrs by CellTiter-Glo luminescent assay. It is filed as cell-based. Put shortly:
as §3

Series [9] concerns the target T1, Histone-arginine methyltransferase CARM1 (Homo sapiens). The experiment in a line: Inhibition of CARM1 expressed in tetracycline-induced human HEK293 cells coexpressing flag-tagged PABP1 assessed as inhibition of PABP1 methylation at 1 to 5 uM by SDS-PAGE analysis. The format is cell-based. Put shortly:
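HEK293 line carrying tetracycline-controlled TetR with inducible Flag-tagged PABP1. Tetracycline added in the presence of compound to induce Flag-PABP1, which is resolved from endogenous PABP1 by its slower SDS-PAGE migration. Methylation detected with a methyl-specific PABP1 antibody.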

Series [10] concerns the target Protein arginine N-methyltransferase 3 (Homo sapiens) (UniProt O60678). The experiment in a line: Inhibition of PRMT3-mediated methylation of NPL3 at 100 uM after 90 mins by scintillation counting in presence of S-adenosyl-l-[methyl-3H]methionine. The method, boiled down:
as §1

For series [11] the target is unchanged. The experiment in a line: Inhibition of PRMT3-mediated methylation of ribosome protein rpS223 at 100 uM after 90 mins by scintillation counting in presence of S-adenosyl-l-[methyl-3H]methionine. Put shortly: as §1

Protein arginine N-methyltransferase 3 (Homo sapiens), sequence (O60678 2-531 limits assumed): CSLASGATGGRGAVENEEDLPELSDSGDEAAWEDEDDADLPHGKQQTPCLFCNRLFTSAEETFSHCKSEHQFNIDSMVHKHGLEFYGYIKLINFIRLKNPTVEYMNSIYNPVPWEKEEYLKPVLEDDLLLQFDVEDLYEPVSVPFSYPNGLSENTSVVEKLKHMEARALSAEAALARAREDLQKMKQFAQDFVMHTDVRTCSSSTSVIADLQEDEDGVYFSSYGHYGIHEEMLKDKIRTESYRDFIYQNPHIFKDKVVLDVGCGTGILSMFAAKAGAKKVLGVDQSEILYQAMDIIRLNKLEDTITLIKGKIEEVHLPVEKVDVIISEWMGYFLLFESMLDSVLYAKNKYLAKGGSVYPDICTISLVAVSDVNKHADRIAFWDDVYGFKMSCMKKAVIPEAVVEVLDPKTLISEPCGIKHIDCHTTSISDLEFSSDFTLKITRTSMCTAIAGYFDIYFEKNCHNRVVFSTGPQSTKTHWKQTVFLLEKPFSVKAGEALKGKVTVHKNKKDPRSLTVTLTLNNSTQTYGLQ
Protein arginine N-methyltransferase 5 (Homo sapiens), sequence (O14744 whole entry): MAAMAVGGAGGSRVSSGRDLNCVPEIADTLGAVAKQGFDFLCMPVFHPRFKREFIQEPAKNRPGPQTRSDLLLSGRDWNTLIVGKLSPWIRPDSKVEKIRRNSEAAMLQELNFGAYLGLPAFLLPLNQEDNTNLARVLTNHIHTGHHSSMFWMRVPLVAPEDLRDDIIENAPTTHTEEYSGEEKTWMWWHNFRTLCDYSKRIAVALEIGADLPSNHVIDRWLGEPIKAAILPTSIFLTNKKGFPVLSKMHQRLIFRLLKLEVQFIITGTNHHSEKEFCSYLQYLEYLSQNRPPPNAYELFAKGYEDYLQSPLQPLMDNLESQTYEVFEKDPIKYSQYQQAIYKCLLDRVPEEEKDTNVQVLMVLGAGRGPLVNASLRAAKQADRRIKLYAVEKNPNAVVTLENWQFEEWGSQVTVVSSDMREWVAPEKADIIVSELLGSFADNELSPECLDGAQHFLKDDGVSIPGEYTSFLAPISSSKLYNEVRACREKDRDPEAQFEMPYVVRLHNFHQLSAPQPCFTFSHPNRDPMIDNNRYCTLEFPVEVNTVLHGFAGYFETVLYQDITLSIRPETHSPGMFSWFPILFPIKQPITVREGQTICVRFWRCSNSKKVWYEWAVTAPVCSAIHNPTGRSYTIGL

With `O=C1/C(=C/c2ccc(O)c(Br)c2)CN(CC(=O)c2ccccc2)C/C1=C\c1ccc(O)c(Br)c1`, the inhibition entry in series [1], in series [4] and in series [5] was “Active” each time. The inhibition entry in [2] is “inactive”. Besides, the IC50 in [3] worked out at 149 µM. Further, in the series on LNCaP [6], the Activity result is “Non-toxic”.
As for `O=C1/C(=C/c2ccc(O)c(Br)c2)CN(Cc2ccccc2)C/C1=C\c1ccc(O)c(Br)c1`, the inhibition result in series [1], in series [9], in [10] and in [11] was “Active” in each case. The inhibition entry in [2] was “inactive”. In addition, in [3], the IC50 was greater than 667 µM. Further, in series [7], the inhibition result was “Dose-dependent effect”. Further, in the series on LNCaP [8], the Activity entry is “Non-toxic”.
Turning to `O=C1/C(=C/c2ccc(O)c(Br)c2)CN(Cc2cccc(Cl)c2)C/C1=C\c1ccc(O)c(Br)c1`, the inhibition entry in series [1], in [4], in series [10] and in series [11] was “Active” each time. In addition, the inhibition entry in [2] was “inactive”. For the same compound, the half-inhibitory concentration (IC50) in series [3] was determined as 174 µM. Besides, the inhibition entry in series [7] is “Dose-dependent effect”.

In general, IC50 refers to the point on the concentration scale where inhibition reaches its midpoint.
